Measurements taken from publication PMC5990500 (Neurology and Therapy, 2017).
Like-named read-outs stand apart in the source and are kept apart here.

Experiments:
cGMP [1] = settings: healthy male volunteers, single oral dose; cited from earlier work
cGMP [2] = settings: cited from earlier work
memory performance = settings: cited from earlier work
[3] = format: in vivo, human
Summary of the method: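 Randomized, double-blind, placebo-controlled study in DSM-IV schizophrenia patients (18–55 y, clinically stable, on one antipsychotic). Plasma AUC0−∞, Cmax and tmax taken on day 1, and AUCtau,ss, Cmax,ss and tmax,ss at steady state (day 14). Dose proportionality was fitted by log-log linear regression.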

[4] = healthy male volunteers, single oral dose; cited from earlier work
rat hippocampal slices = settings: application to rat hippocampal slices; cited from earlier work
healthy male volunteers = settings: cited from earlier work
[5] = system: patients with mild-to-moderate schizophrenia; experiment: Safety and tolerability; format: in vivo, human
Summary of the method: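 Patients were randomized 1:1:1:1 to oral test compound (25, 50 or 100 mg) or placebo once daily for 14 days, double-blind. Assessments were AEs, vital signs, 12-lead ECG, clinical laboratory tests, physical examination, CGI-I, PANSS, C-SSRS, Snellen visual acuity and Ishihara colour vision. End-of-treatment visit came 7–14 days after the last dose. All dosed patients were included, and results were summarized descriptively.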

[6] = system: patients with mild-to-moderate probable Alzheimer's disease; settings: cited from earlier work
[7] = steady state vs single dose, 25 to 100 mg
[8] = phase II placebo-controlled study

O=c1[nH]c(Cc2ccccn2)nc2c1cnn2C1CCOCC1 [BI 409306]
cGMP in the CSF (cGMP [1]): dose- and concentration-dependent increase
cGMP in rat cerebrospinal fluid (CSF) and prefrontal cortex (cGMP [2]): dose-dependent increase
memory performance (memory performance): improved memory performance
dose proportionality of exposure ([3]; 25- to 100-mg dose range): dose-proportional from 50 to 100 mg
gCV% of exposure (inter-individual variability) ([3]; CYP2C19 µM predicted phenotype): 154%
gCV% of exposure (inter-individual variability) ([3]; CYP2C19 EM predicted phenotype): 152%
gCV% of exposure (inter-individual variability) ([3]; CYP2C19 IM predicted phenotype): 48.4%
exposure by CYP2C19 predicted phenotype ([3]; IM, EM, UM patients): highest in patients with the CYP2C19 IM predicted phenotype, followed by EM and UM patients
half-life ([3]; human, plasma, oral): 1.1 to 1.85 h
gCV of AUC0−∞ (inter-individual variability), range over dose groups ([3]; single dose): 98.4% to 108%
gCV of C max (inter-individual variability), range over dose groups ([3]; single dose): 73.3% to 106%
time to reach C max ([3]; single dose, across 25, 50, 100 mg): 30 to 45 min
gCV of AUCtau,ss (inter-individual variability), range over dose groups ([3]; steady state): 86.8% to 112%
gCV of C max,ss (inter-individual variability), range over dose groups ([3]; steady state): 74.4% to 90.9%
accumulation ratio AUC, range over dose groups [3, 7]: 0.758–1.13
accumulation ratio C max, range over dose groups [3, 7]: 0.768–1.40
maximum concentration in CSF as % of the maximum plasma concentration [4]: 28.31%
effect on long-term potentiation (LTP) (rat hippocampal slices): significant enhancement of long-term potentiation
frequency of eye disorders (healthy male volunteers; healthy male Chinese and Japanese subjects receiving BI 409306): 29.8%
time to resolution of visual AEs / eye disorders (healthy male volunteers; healthy male volunteers): 1 to 2 h
mean change from baseline in total PANSS score ([5]; 25 mg qd, day 7): −0.1
mean change from baseline in total PANSS score ([5]; 25 mg qd, day 13): 2.3
mild suicidal ideation after treatment initiation (C-SSRS score = 1), patients ([5]; 50 mg qd): one patient
mean change from baseline in total PANSS score ([5]; 50 mg qd, day 7): −0.2
mean change from baseline in total PANSS score ([5]; 50 mg qd, day 13): 0.0
mean change from baseline in total PANSS score ([5]; 100 mg qd, day 7): −1.4
mean change from baseline in total PANSS score ([5]; 100 mg qd, day 13): −3.6
effect on mean pupil diameter relative to placebo ([5]; 25, 50, 100 mg qd): negligible effect
CGI-I, overall disease status ([5]; 25, 50, 100 mg qd 14 days): no change or minimal improvement
changes in laboratory parameters, vital signs, or ECGs ([5]; 25, 50, 100 mg qd 14 days): No clinically relevant or dose-related changes
deaths, serious AEs, discontinuation due to AEs ([5]; 25, 50, 100 mg qd 14 days): no deaths, serious AEs or discontinuation due to AEs
intensity of AEs ([5]; 25, 50, 100 mg qd 14 days): mild
tolerability ([5]; 25, 50, 100 mg qd 14 days): well tolerated
color discrimination (Ishihara plates) ([5]; all treatment groups): normal at maximum time points in all the patients

C[C@@H]1CN(Cc2ncccn2)C[C@H]1c1nc2c(cnn2C2CCOCC2)c(=O)[nH]1 [PF-04447943]
efficacy vs placebo in cognition, behavior, clinician-rated global change ([6]; 12-week treatment): not more effective than placebo
estimated median exposure relative to the IC50 [6, 8]: remained above the IC50 for the entire dosing duration
maximal concentrations relative to the IC50 [6, 8]: approximately five times the IC50
